The values that follow come from ChEMBL document CHEMBL3616409, “Optimization of a small molecule probe that restores e-cadherin expression” (Bioorg Med Chem Lett, 2015).

A short description of data set [1]: Restoration of e-cadherin expression in human SW620 cells at 10 uM by in-cell-western assay relative to control. The class given is functional, cell-based. The settings on record: SW-620. The essentials: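 In-Cell-Western immunofluorescence read-out of e-cadherin in SW620 colon carcinoma cells after treatment at 10 μM; value is average fold change from two assessments.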

The nature of data set [2]: Restoration of e-cadherin expression in human SW620 cells by in-cell-western assay. It counts as functional, cell-based. The settings on record: SW-620.
The nature of data set [3]: Intrinsic clearance in mouse microsomes. It counts as ADME, Microsome.
Data set [4] can be described thus: Intrinsic clearance in rat microsomes. The class given is ADME, Microsome.
Data set [5] in a line: Intrinsic clearance in human microsomes. The class given is ADME, Microsome.
Data set [6] concerns the target T1, Cytochrome P450 1A2 (Homo sapiens, UniProt P05177).
T1 sequence (P05177 whole entry): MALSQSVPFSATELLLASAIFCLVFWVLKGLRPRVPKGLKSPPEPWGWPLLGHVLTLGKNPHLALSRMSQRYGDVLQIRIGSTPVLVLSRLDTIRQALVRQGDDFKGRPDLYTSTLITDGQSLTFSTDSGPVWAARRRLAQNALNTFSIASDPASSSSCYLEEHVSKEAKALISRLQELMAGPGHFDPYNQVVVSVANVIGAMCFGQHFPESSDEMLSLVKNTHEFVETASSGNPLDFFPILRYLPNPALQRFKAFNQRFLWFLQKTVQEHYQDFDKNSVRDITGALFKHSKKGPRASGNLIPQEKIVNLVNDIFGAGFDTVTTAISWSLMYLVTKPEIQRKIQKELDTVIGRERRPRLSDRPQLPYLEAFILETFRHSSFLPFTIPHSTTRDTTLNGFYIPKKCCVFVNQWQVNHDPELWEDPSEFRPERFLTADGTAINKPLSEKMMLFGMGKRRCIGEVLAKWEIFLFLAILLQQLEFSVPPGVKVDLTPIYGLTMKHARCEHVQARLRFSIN
Description: Inhibition of CYP1A2 (unknown origin). It counts as ADME. The essentials: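 CYP1A2 was assessed in a P450 isozyme panel with 3A4, 2C9 and 2D6. The compound was tested at 30 μM, and the value is reported as a threshold relative to that concentration.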

Data set [7] has as its target Cytochrome P450 2C9 (Homo sapiens, UniProt P11712). Kind of data set: Inhibition of CYP2C9 (unknown origin). The class given is ADME.
The target in data set [8] is Cytochrome P450 2D6 (Homo sapiens, UniProt P10635). Kind of data set: Inhibition of CYP2D6 (unknown origin). It counts as ADME.
Chain of Cytochrome P450 2D6 (P10635 whole entry): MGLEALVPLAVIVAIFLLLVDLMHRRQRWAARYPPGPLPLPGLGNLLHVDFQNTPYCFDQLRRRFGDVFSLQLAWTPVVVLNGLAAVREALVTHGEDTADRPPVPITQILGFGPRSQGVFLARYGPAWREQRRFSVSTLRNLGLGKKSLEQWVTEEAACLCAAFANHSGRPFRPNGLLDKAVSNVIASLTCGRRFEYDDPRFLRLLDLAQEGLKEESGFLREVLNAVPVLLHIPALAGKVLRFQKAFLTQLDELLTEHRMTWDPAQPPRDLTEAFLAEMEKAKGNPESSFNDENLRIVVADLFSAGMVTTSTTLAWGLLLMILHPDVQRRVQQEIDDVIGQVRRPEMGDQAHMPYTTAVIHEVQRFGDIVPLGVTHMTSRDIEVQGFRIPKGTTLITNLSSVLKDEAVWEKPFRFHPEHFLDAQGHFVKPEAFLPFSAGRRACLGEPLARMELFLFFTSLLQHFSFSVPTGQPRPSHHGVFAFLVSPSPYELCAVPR
The target of data set [9] is Cytochrome P450 3A4 (Homo sapiens, UniProt P08684). Description: Inhibition of CYP3A4 (unknown origin). It counts as ADME.
Chain of Cytochrome P450 3A4 (P08684 whole entry): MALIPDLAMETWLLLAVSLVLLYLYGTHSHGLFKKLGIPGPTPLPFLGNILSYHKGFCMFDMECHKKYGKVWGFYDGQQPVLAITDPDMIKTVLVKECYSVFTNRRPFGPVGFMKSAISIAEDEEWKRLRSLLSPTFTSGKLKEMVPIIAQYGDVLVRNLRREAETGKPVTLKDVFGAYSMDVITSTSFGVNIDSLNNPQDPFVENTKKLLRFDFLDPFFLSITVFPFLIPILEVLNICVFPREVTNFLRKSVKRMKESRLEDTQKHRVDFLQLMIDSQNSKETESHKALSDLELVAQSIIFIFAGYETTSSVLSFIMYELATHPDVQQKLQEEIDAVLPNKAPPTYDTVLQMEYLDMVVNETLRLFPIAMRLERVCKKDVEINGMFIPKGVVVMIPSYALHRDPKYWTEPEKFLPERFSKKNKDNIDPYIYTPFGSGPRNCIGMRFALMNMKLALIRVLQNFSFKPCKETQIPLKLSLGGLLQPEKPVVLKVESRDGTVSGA
Data set [10] is described as follows: Fraction unbound in mouse. It counts as ADME, organism-based. The settings on record: in vivo.
Data set [11] can be described thus: Fraction unbound in rat. It counts as ADME, organism-based. Particulars: in vivo.
Data set [12] can be described thus: Fraction unbound in human. The class given is ADME, organism-based. Particulars: in vivo.
Data set [13] in a line: Half life in Sprague-Dawley rat at 1 mg/kg, iv. It counts as ADME, organism-based. The settings on record: in vivo. In outline:
(§1)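 Single 1 mg/kg intravenous dose in male Sprague-Dawley rats; clearance and half-life from plasma pharmacokinetics.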

The subject of data set [14] is Rattus norvegicus. Kind of data set: Clearance in Sprague-Dawley rat at 1 mg/kg, iv. The class given is ADME, organism-based. Particulars: in vivo. In outline: as §1

Chain of Cytochrome P450 2C9 (P11712 whole entry): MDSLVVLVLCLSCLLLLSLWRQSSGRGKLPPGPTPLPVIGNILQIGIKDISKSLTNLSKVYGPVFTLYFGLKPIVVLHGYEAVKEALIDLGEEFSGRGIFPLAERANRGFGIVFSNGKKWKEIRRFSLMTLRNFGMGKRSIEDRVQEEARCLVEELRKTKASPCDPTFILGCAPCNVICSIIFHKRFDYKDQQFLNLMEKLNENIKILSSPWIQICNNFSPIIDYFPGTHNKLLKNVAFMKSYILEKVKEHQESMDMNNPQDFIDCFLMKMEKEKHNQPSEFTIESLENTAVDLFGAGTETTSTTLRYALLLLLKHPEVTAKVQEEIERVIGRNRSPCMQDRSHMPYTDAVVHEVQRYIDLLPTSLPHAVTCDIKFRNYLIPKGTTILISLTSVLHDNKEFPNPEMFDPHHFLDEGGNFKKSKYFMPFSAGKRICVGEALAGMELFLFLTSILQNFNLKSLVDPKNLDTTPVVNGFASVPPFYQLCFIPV

`CC(CNC(=O)c1cc(-c2cccs2)on1)c1ccncc1` (stereo unspecified): the fold change (FC) in data set [1] came to 0.32.

As to `O=C(NCCCCNC(=O)c1cc(-c2ccccc2)on1)c1cscn1`, the fold change (FC) in [1] stood at 3.7.

As for `O=C(NCCCCNC(=O)c1ccc(Cl)o1)c1cc(-c2ccccc2)on1`, in data set [2], it took 4.6 µM to reach a half-maximal effect (EC50). In other words, the single-digit micromolar range.

Turning to `Cc1ncc(CNCCCNC(=O)c2cc(-c3ccccc3)on2)o1`, the fold change (FC) in data set [1] was 1.5.

For the compound `O=C(NCCCCNC(=O)c1c[nH]c2ccccc12)c1cc(-c2ccccc2)on1`, the fold change (FC) in [1] is 2.39.

`O=C(NCCCNC(=O)c1nccs1)c1cc(-c2ccccc2)on1`: a half-maximal effect in [2] (EC50) was put at 4.8 µM. In other words, the single-digit micromolar range.

As to `O=C(Cc1c[nH]c2ccccc12)NCCCCNC(=O)c1cc(-c2ccccc2)on1`, the response in [2] was half-maximal at 12.6 µM (EC50). This EC50 is about 2.6-fold higher than that of the compound before.

Turning to `CC(=O)n1cc(CNCCCNC(=O)c2cc(-c3ccccc3)on2)c2ccccc21`, it took 15 µM to reach a half-maximal effect in data set [2] (EC50).

In the case of `[N-]=[N+]=Nc1ccnc(NCCCNC(=O)c2cc(-c3ccccc3)on2)n1`, the concentration giving a half-maximal response (EC50) – broadly, the concentration needed to bring the measured effect to its halfway point – in data set [2] is 5.3 µM.

As for `O=C(NCCCCNC(=O)c1cc(-c2ccccc2)on1)c1cccnc1`, the EC50 in data set [2] stood at 7.1 µM.

Consider `O=C(NCCCCNC(=O)c1cccnc1O)c1cc(-c2ccccc2)on1`, for which, in [1], the fold change (FC) turned out to be 5.23. For the same compound, the clearance in data set [3] came out at 180 mL/min/kg; in data set [4] it was 33 mL/min/kg; in [5] it was 0 mL/min/kg; in data set [14] it was 18 mL/min/kg. The 50% inhibitory concentration (IC50) in data set [6], in data set [7], in data set [8] and in [9] was more than 30 µM throughout. Besides, the Fu in data set [10] turned out to be 0.19; in [11] it was 0.11; in data set [12], 0.01. The half-life (as a rule, the time in which the quantity being followed falls by half) in data set [13] is 7.6 h.

In the case of `O=C(NCCCCc1ccncc1)c1cc(-c2ccco2)on1`, the concentration giving a half-maximal response (EC50) in [2] is 4.7 µM.

In the case of `Cc1ccc(C(=O)NCCCCNC(=O)c2cc(-c3ccccc3)on2)c(O)n1`, the midpoint of the response in [2], the EC50, lay at 5.6 µM.

Consider `O=C(NCCCNC(=O)c1cc(-c2ccccc2)[nH]n1)c1ccncc1`, for which the fold change (FC) in [1] came to 1.29.

Regarding `O=C(NCCCNC(=O)c1n[nH]c2ccccc12)c1cc(-c2ccccc2)on1`, the fold change (FC) in [1] was 1.62.

Consider `Nc1cncc(C(=O)NCCCCNC(=O)c2cc(-c3cccs3)on2)n1`, for which the EC50 in data set [2] turned out to be 5.6 µM.

In the case of `O=C(NCCCNCc1cccnc1)c1cc(-c2ccccc2)on1`, in data set [1], the fold change (FC) stood at 3.06.

For the compound `O=C(NCCCCNC(=O)c1cc(-c2cccs2)on1)c1cccnc1`, a half-maximal effect in data set [2] (EC50) was put at 5 µM.

For the compound `O=C(NCCCNCc1c[nH]c2ccccc12)c1cc(-c2ccccc2)on1`, the fold change (FC) in data set [1] amounted to 1.44.

As for `O=C(NCCCN1CCOCC1)c1n[nH]c2ccccc12`, the fold change (FC) in data set [1] was 0.63.

Turning to `O=C(NCCCCNC(=O)c1cccs1)c1cc(-c2cccs2)on1`, the fold change (FC) in [1] was found to be 3.04.

With `O=C(NCCCNCc1ccccn1)c1cc(-c2ccccc2)on1`, the fold change (FC) in [1] was 2.52.

Regarding `Cc1c(C(=O)NCCCCc2ccncc2)nn(C)c1-c1ccccc1`, the fold change (FC) in [1] was 0.75.

For the compound `O=C(NCCCNCc1ccc(O)c(O)c1)c1cc(-c2ccccc2)on1`, in data set [1], the fold change (FC) was 1.54.

`O=C(NCCCNC(=O)c1cc(Br)ccc1O)c1cc(-c2ccccc2)on1`: in [1], the fold change (FC) turned out to be 2.43.

In the case of `O=C(NCCCNC(=O)c1cc(-c2ccccc2)on1)c1ccncc1`, the midpoint of the response in data set [2], the EC50, lay at 8.8 µM.

On to `N#Cc1ccnc(NCCCNC(=O)c2cc(-c3ccccc3)on2)c1`, for which it took 12 µM to reach a half-maximal effect in data set [2] (EC50). The EC50 values of the last two compounds are within 1.5-fold of each other.

As to `O=C(NCCCCNC(=O)c1cc(-c2ccccc2)on1)c1ccc(O)c(O)c1`, the fold change (FC) in data set [1] stood at 2.69.

`O=C(NCCCn1ccnc1)c1noc2ccccc12`: the fold change (FC) in data set [1] was determined as 1.21.

Regarding `O=C(NCCCNC(=O)c1cc(-c2ccccc2)on1)c1cccnc1`, the fold change (FC) in data set [1] was determined as 3.05.

On to `Cc1cc(CNCCCNC(=O)c2cc(-c3ccccc3)on2)on1`, for which, in data set [1], the fold change (FC) is 3.4.

`O=C(NCCCNCc1ccccc1O)c1cc(-c2ccccc2)on1`: in data set [1], the fold change (FC) worked out at 3.59.

Turning to `O=C(NCCCCNC(=O)c1cc(I)ccc1O)c1cc(-c2ccccc2)on1`, in data set [1], the fold change (FC) was found to be 2.43.

For `O=C(NCCCCNC(=O)c1cc(-c2ccccc2)on1)c1cocn1`, the fold change (FC) in data set [1] was 3.35.

On to `Cn1nc(C(=O)NCCCCc2ccncc2)cc1-c1ccccc1`, for which the fold change (FC) in data set [1] worked out at 1.38.

Take `COc1cncc(CNCCCNC(=O)c2cc(-c3ccccc3)on2)c1`: in [1], the fold change (FC) came out at 3.58.

On to `O=C(NCCCNCc1c[nH]c2ncccc12)c1cc(-c2ccccc2)on1`, for which the fold change (FC) in [1] came to 1.67.

Consider `O=C(NCCCNCc1ccc(O)cc1O)c1cc(-c2ccccc2)on1`, for which, in [1], the fold change (FC) amounted to 2.33.

On to `O=C(Cc1ccccc1O)NCCCNC(=O)c1cc(-c2ccccc2)on1`, for which the EC50 in data set [2] was determined as 3.7 µM.
